Measurements from different studies.
Lines come from different studies, so protocols differ.
Target: Activin receptor type-1B (ACVR1B, Homo sapiens, UniProt P36896)
Sequence (P36896 24-505, as in one of the studies): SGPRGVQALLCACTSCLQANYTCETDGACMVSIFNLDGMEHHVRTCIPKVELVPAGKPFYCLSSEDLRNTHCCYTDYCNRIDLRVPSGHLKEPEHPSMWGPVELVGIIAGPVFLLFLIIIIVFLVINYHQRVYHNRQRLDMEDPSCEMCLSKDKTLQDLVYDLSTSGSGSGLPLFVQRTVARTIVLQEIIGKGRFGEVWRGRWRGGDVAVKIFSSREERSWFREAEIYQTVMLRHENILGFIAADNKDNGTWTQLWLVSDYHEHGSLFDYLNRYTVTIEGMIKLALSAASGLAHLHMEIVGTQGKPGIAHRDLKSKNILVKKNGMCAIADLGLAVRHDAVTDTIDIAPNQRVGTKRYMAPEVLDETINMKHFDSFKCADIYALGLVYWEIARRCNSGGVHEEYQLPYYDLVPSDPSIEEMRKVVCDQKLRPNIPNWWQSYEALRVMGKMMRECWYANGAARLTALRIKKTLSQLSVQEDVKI

| SMILES | read-out | method | concentration | remaining binding [%] |
| --- | --- | --- | --- | --- |
| O=C(c1ccc(Nc2ncc(Cl)c(-c3ccc(Cl)s3)n2)cc1)N1CCC(N2CCCC2)CC1 | binding | competition with immobilised ligand | 1 µM | 58 |
| c1cncc(-c2cccc(Nc3nccc(NC4CCCCC4)n3)c2)c1 | binding | competition with immobilised ligand | 10 µM | 75 |
| CN(C)c1ncnc(-c2ccc3nc(Nc4cc(CN5CCN(C(=O)CC(F)(F)F)CC5)ccn4)[nH]c3c2)c1Cl | cell-free assay | competition with immobilised ligand | 1 µM | 91 |
| COc1cnc(Nc2cccc(S(N)(=O)=O)c2)nc1N1CCN(c2ccccc2)C(=O)C1 | binding | competition with immobilised ligand | 1 µM | 100 |
| CC1CCCN1c1nccc(-c2cnn3ncccc23)n1 (centres unmarked) | binding | – | 1 µM | 88 |
| O=C(NCc1ncc(C(F)(F)F)cc1Cl)c1ccc2c(c1)C1(CCS(=O)(=O)CC1)[C@H](C1CC1)N2S(=O)(=O)c1ccc(F)cc1 | cell-free assay | competition with immobilised ligand | 1 µM | 94 |
| O=C(NCCCN1CCOCC1)c1ccc(Nc2nccc(-c3cc4ccccc4s3)n2)cc1 | binding | competition with immobilised ligand | 1 µM | 75 |
| Cc1cnn2ncc(-c3ccnc(N(C)C)n3)c2c1 | binding | – | 1 µM | 100 |
| CS(=O)(=O)NCC[C@H](NC(=O)c1cncc2c1cnn2-c1ccc(F)cc1)c1ccnc(S(C)(=O)=O)c1 | cell-free assay | competition with immobilised ligand | 1 µM | 100 |
| C[C@@H]1CCN(c2nccc(-c3cnn4ncccc34)n2)C1 | binding | – | 1 µM | 76 |
| CCN1CCN(Cc2ccc(C(=O)Nc3ccc(C)c(Oc4ccc5c(c4)CC(=O)N5)c3)cc2C(F)(F)F)CC1 | binding | competition with immobilised ligand | 1 µM | 100 |
| CN(CCCC(F)(F)F)c1nccc(-c2cnn3ncccc23)n1 | binding | – | 1 µM | 96 |
| CNC(=O)c1ccc(Nc2ncc(C(F)(F)F)c(NCc3nccnc3N(C)S(C)(=O)=O)n2)cc1 | cell-free assay | competition with immobilised ligand | 0.1 µM | 69 |
| C[C@@H]1CN(c2ccc3ncc(-c4ccc5[nH]nc(C6CC6)c5c4)n3n2)C[C@H](C)O1 | binding | competition with immobilised ligand | 0.5 µM | 100 |
| Cc1nc(C2CCN(C(=O)c3ccc(OC(F)(F)F)cc3N)CC2)c2ncc(N3CCN(C)CC3)cc2n1 | cell-free assay | competition with immobilised ligand | 1 µM | 86 |
| Nc1ncc2c(n1)-c1c([nH]c3ccc(C#CC4CC4)cc13)CCCC2 | binding | competition with immobilised ligand | 1 µM | 89 |
| N#Cc1ccccc1CSc1nnc2c(n1)[nH]c1ccccc12 | binding | competition with immobilised ligand | 10 µM | 91 |
